Measurements: ChEMBL document CHEMBL3286116, “Synthesis, biological evaluation and structure-activity correlation study of a series of imidazol-based compounds as Candida albicans inhibitors” (Eur J Med Chem, 2014)
Converted amounts (≈) assume the structure as drawn.

Tests used:
Type in all cases: functional
Candida albicans [1] = test: Antifungal activity against Candida albicans ATCC 3153 after 48 hrs by CLSI broth microdilution method; settings: ATCC 3153, 48 h
Summary of the method: (§1)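 Yeast CLSI broth microdilution (M27-A3). Compounds dissolved in DMSO at 100× the top test concentration, then diluted as serial two-fold dilutions in RPMI 1640 to final 0.125–64. Inoculum was 1.0–1.5 × 10^3 cells mL−1, incubated at 35 °C and read for growth at 48 h. MIC is the lowest concentration giving ≥50% growth inhibition versus growth control. Reported as the median of five replicates and as the geometric mean.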

Candida albicans [2] = test: Antifungal activity against Candida albicans ATCC 10261 after 48 hrs by CLSI broth microdilution method; settings: ATCC 10261, 48 h; summary of the method: as §1
Candida tropicalis [3] = test: Antifungal activity against Candida tropicalis PMC 0910 after 48 hrs by CLSI broth microdilution method; settings: PMC 0910, 48 h; summary of the method: as §1
Cryptococcus neoformans [4] = test: Antifungal activity against Cryptococcus neoformans PMC 2123 after 72 hrs by CLSI broth microdilution method; settings: PMC 2123, 72 h
Summary of the method: (§2)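 Cryptococcus neoformans tested by CLSI broth microdilution in RPMI 1640, with serial two-fold dilutions from DMSO stocks at 100× the top concentration, final 0.125–64. Inoculum was 1.0–1.5 × 10^3 cells mL−1 at 35 °C, with growth read at 72 h. MIC is the lowest concentration with ≥50% growth inhibition versus control. Median of five replicates, plus geometric mean.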

Nakaseomyces glabratus [5] = test: Antifungal activity against Candida glabrata PMC 0807 after 48 hrs by CLSI broth microdilution method; settings: PMC 0807, 48 h; summary of the method: as §1
Candida tropicalis [6] = test: Antifungal activity against Candida tropicalis DSM 11953 after 48 hrs by CLSI broth microdilution method; settings: DSM 11953, 48 h; summary of the method: as §1
Nakaseomyces glabratus [7] = test: Antifungal activity against Candida glabrata PMC 0805 after 48 hrs by CLSI broth microdilution method; settings: PMC 0805, 48 h; summary of the method: as §1
Cryptococcus neoformans [8] = test: Antifungal activity against Cryptococcus neoformans DSM 11959 after 72 hrs by CLSI broth microdilution method; settings: DSM 11959, 72 h; summary of the method: as §2
Cryptococcus neoformans [9] = test: Antifungal activity against Cryptococcus neoformans PMC 2111 after 72 hrs by CLSI broth microdilution method; settings: PMC 2111, 72 h; summary of the method: as §2
Cryptococcus neoformans [10] = test: Antifungal activity against Cryptococcus neoformans PMC 2136 after 72 hrs by CLSI broth microdilution method; settings: PMC 2136, 72 h; summary of the method: as §2
Cryptococcus neoformans [11] = test: Antifungal activity against Cryptococcus neoformans PMC 2107 after 72 hrs by CLSI broth microdilution method; settings: PMC 2107, 72 h; summary of the method: as §2
Candida albicans [12] = test: Antifungal activity against Candida albicans ATCC 20891 after 48 hrs by CLSI broth microdilution method; settings: ATCC 20891, 48 h; summary of the method: as §1
Candida albicans [13] = test: Antifungal activity against Candida albicans ATCC 76615 after 48 hrs by CLSI broth microdilution method; settings: ATCC 76615, 48 h; summary of the method: as §1
[14] = system: Trichophyton mentagrophytes; test: Antifungal activity against Trichophyton mentagrophytes PMC 6552 after 72 hrs by CLSI broth microdilution method; settings: PMC 6552, 72 h
Summary of the method: (§3)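 Dermatophytes tested by CLSI broth microdilution for filamentous fungi (M38-A2). Serial two-fold dilutions of DMSO-dissolved compound in RPMI 1640, final 0.125–64. Inoculum was 0.4–5 × 10^4 CFU mL−1, incubated at 35 °C and read at 72 h. MIC80 is the lowest concentration giving ≥80% growth inhibition versus growth control. Median of five replicates, plus geometric mean.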

Candida albicans [15] = test: Antifungal activity against Candida albicans PMC 1011 after 48 hrs by CLSI broth microdilution method; settings: PMC 1011, 48 h; summary of the method: as §1
Pichia kudriavzevii [16] = test: Antifungal activity against Candida krusei PMC 0613 after 48 hrs by CLSI broth microdilution method; settings: PMC 0613, 48 h; summary of the method: as §1
Cryptococcus neoformans [17] = test: Antifungal activity against Cryptococcus neoformans PMC 2103 after 72 hrs by CLSI broth microdilution method; settings: PMC 2103, 72 h; summary of the method: as §2
Candida parapsilosis [18] = test: Antifungal activity against Candida parapsilosis ATCC 22019 after 48 hrs by CLSI broth microdilution method; settings: Lodderomyces parapsilosis, ATCC 22019, 48 h; summary of the method: as §1
Cryptococcus neoformans [19] = test: Antifungal activity against Cryptococcus neoformans PMC 2102 after 72 hrs by CLSI broth microdilution method; settings: PMC 2102, 72 h; summary of the method: as §2
Candida albicans [20] = test: Antifungal activity against Candida albicans ATCC 24433 after 48 hrs by CLSI broth microdilution method; settings: ATCC 24433, 48 h; summary of the method: as §1
Pichia kudriavzevii [21] = test: Antifungal activity against Candida krusei DSM 6128 after 48 hrs by CLSI broth microdilution method; settings: DSM 6128, 48 h; summary of the method: as §1
[22] = system: Trichophyton mentagrophytes; test: Antifungal activity against Trichophyton mentagrophytes PMC 6503 after 72 hrs by CLSI broth microdilution method; settings: PMC 6503, 72 h; summary of the method: as §3
Candida albicans [23] = test: Antifungal activity against Candida albicans ATCC 10231 after 48 hrs by CLSI broth microdilution method; settings: ATCC 10231, 48 h; summary of the method: as §1
Candida parapsilosis [24] = test: Antifungal activity against Candida parapsilosis DSM 11224 after 48 hrs by CLSI broth microdilution method; settings: Lodderomyces parapsilosis, DSM 11224, 48 h; summary of the method: as §1
[25] = system: Trichophyton mentagrophytes; test: Antifungal activity against Trichophyton mentagrophytes PMC 6531 after 72 hrs by CLSI broth microdilution method; settings: PMC 6531, 72 h; summary of the method: as §3
[26] = system: Trichophyton mentagrophytes; test: Antifungal activity against Trichophyton mentagrophytes PMC 6515 after 72 hrs by CLSI broth microdilution method; settings: PMC 6515, 72 h; summary of the method: as §3
Nannizzia gypsea [27] = test: Antifungal activity against Microsporum gypseum DSM 3824 after 72 hrs by CLSI broth microdilution method; settings: DSM 3824, 72 h; summary of the method: as §3
Candida albicans [28] = test: Antifungal activity against Candida albicans ATCC 90028 after 48 hrs by CLSI broth microdilution method; settings: ATCC 90028, 48 h; summary of the method: as §1
Cryptococcus neoformans [29] = test: Antifungal activity against Cryptococcus neoformans PMC 2115 after 72 hrs by CLSI broth microdilution method; settings: PMC 2115, 72 h; summary of the method: as §2
[30] = system: Trichophyton mentagrophytes; test: Antifungal activity against Trichophyton mentagrophytes PMC 6509 after 72 hrs by CLSI broth microdilution method; settings: PMC 6509, 72 h; summary of the method: as §3
[31] = system: Trichophyton mentagrophytes; test: Antifungal activity against Trichophyton mentagrophytes DSM 4870 after 72 hrs by CLSI broth microdilution method; settings: DSM 4870, 72 h; summary of the method: as §3
Nannizzia gypsea [32] = test: Antifungal activity against Microsporum gypseum PMC 7331 after 72 hrs by CLSI broth microdilution method; settings: PMC 7331, 72 h; summary of the method: as §3
Nannizzia gypsea [33] = test: Antifungal activity against Microsporum gypseum PMC 7303 after 72 hrs by CLSI broth microdilution method; settings: PMC 7303, 72 h; summary of the method: as §3

| Structure (SMILES) | MIC50 (Candida albicans [1]) | MIC50 (Candida albicans [2]) | MIC50 (Candida tropicalis [3]) | MIC50 (Cryptococcus neoformans [4]) | MIC50 (Nakaseomyces glabratus [5]) | MIC50 (Candida tropicalis [6]) | MIC50 (Nakaseomyces glabratus [7]) | MIC50 (Cryptococcus neoformans [8]) | MIC50 (Cryptococcus neoformans [9]) | MIC50 (Cryptococcus neoformans [10]) | MIC50 (Cryptococcus neoformans [11]) | MIC50 (Candida albicans [12]) | MIC50 (Candida albicans [13]) | MIC80 [14] | MIC50 (Candida albicans [15]) | MIC50 (Pichia kudriavzevii [16]) | MIC50 (Cryptococcus neoformans [17]) | MIC50 (Candida parapsilosis [18]) | MIC50 (Cryptococcus neoformans [19]) | MIC50 (Candida albicans [20]) | also measured |
| --- | --- | --- | --- | --- | --- | --- | --- | --- | --- | --- | --- | --- | --- | --- | --- | --- | --- | --- | --- | --- | --- |
| O=C(O[C@@H](Cn1ccnc1)c1ccc(Cl)cc1)N1CCN(c2ccc(Cl)cc2)CC1 | 4 µg/mL (≈ 8.98 µM) | 4 µg/mL (≈ 8.98 µM) | 16 µg/mL (≈ 35.9 µM) | 2 µg/mL (≈ 4.49 µM) | 32 µg/mL (≈ 71.9 µM) | 64 µg/mL (≈ 144 µM) | 8 µg/mL (≈ 18 µM) | 2 µg/mL (≈ 4.49 µM) | 2 µg/mL (≈ 4.49 µM) | 2 µg/mL (≈ 4.49 µM) | 2 µg/mL (≈ 4.49 µM) | 8 µg/mL (≈ 18 µM) | 8 µg/mL (≈ 18 µM) | 8 µg/mL (≈ 18 µM) | 4 µg/mL (≈ 8.98 µM) | 8 µg/mL (≈ 18 µM) | 2 µg/mL (≈ 4.49 µM) | 1 µg/mL (≈ 2.25 µM) | 4 µg/mL (≈ 8.98 µM) | 8 µg/mL (≈ 18 µM) | MIC50 (Pichia kudriavzevii [21]): 128 µg/mL (≈ 287 µM); MIC80 [22]: 4 µg/mL (≈ 8.98 µM); MIC50 (Candida albicans [23]): 8 µg/mL (≈ 18 µM); MIC50 (Candida parapsilosis [24]): 8 µg/mL (≈ 18 µM); MIC80 [25]: 8 µg/mL (≈ 18 µM); MIC80 [26]: 4 µg/mL (≈ 8.98 µM); MIC80 (Nannizzia gypsea [27]): 8 µg/mL (≈ 18 µM); MIC50 (Candida albicans [28]): 4 µg/mL (≈ 8.98 µM); MIC50 (Cryptococcus neoformans [29]): 4 µg/mL (≈ 8.98 µM); MIC80 [30]: 8 µg/mL (≈ 18 µM); MIC80 [31]: 8 µg/mL (≈ 18 µM); MIC80 (Nannizzia gypsea [32]): 16 µg/mL (≈ 35.9 µM); MIC80 (Nannizzia gypsea [33]): 8 µg/mL (≈ 18 µM) |
| O=C(OC(Cn1ccnc1)c1ccc(F)cc1)N1CCN(C(=O)c2ccco2)CC1 (stereo unspecified) | 128 µg/mL (≈ 310 µM) | 128 µg/mL (≈ 310 µM) | 128 µg/mL (≈ 310 µM) | 128 µg/mL (≈ 310 µM) | 128 µg/mL (≈ 310 µM) | 64 µg/mL (≈ 155 µM) | 32 µg/mL (≈ 77.6 µM) | 64 µg/mL (≈ 155 µM) | 128 µg/mL (≈ 310 µM) | 64 µg/mL (≈ 155 µM) | 128 µg/mL (≈ 310 µM) | 128 µg/mL (≈ 310 µM) | 128 µg/mL (≈ 310 µM) | 128 µg/mL (≈ 310 µM) | 32 µg/mL (≈ 77.6 µM) | 32 µg/mL (≈ 77.6 µM) | 64 µg/mL (≈ 155 µM) | 16 µg/mL (≈ 38.8 µM) | 128 µg/mL (≈ 310 µM) | 128 µg/mL (≈ 310 µM) | MIC50 (Pichia kudriavzevii [21]): 128 µg/mL (≈ 310 µM); MIC80 [22]: 128 µg/mL (≈ 310 µM); MIC50 (Candida albicans [23]): 64 µg/mL (≈ 155 µM); MIC50 (Candida parapsilosis [24]): 32 µg/mL (≈ 77.6 µM); MIC80 [25]: 64 µg/mL (≈ 155 µM); MIC80 [26]: 128 µg/mL (≈ 310 µM); MIC80 (Nannizzia gypsea [27]): 128 µg/mL (≈ 310 µM); MIC50 (Candida albicans [28]): 32 µg/mL (≈ 77.6 µM); MIC50 (Cryptococcus neoformans [29]): 128 µg/mL (≈ 310 µM); MIC80 [30]: 64 µg/mL (≈ 155 µM); MIC80 [31]: 128 µg/mL (≈ 310 µM); MIC80 (Nannizzia gypsea [32]): 128 µg/mL (≈ 310 µM); MIC80 (Nannizzia gypsea [33]): 128 µg/mL (≈ 310 µM) |
